Source: PubChem BioAssay (Broad Institute)
This excerpt belongs to a sample that is enriched for hits.
XiGFP reactiv – X-chromosome reactivation activator | XiGFP mouse fibroblasts, % GFP-positive cells imaging, 3 d; cells co-treated with 5-aza-dC sensitizer; scaled so ellipticine positive control = 100% | activation, % at 7.58 µM | 0.055% of 360,000 active;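 active = mean normalized replicate activation at least 10% and every replicate at or above 10%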
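material = 68-5-11 XiGFP fibroblast line | medium = DMEM plus 5-aza-dC sensitizer | schedule = 3 days compound exposure | benchmarks = positive control ellipticine, 6 µM final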
E-selectin induc – induces E-selectin expression in human endothelial cells. HUVEC E-selectin immunofluorescence imaging; normalized: neutral wells 0, TNF-alpha wells 100. activation, % at 7.58 µM. P16581. 0.37% of 260,000 active. AID 686992;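 active = mean E-selectin-positive cell signal at least 10% of the positive control, reached in at least 60% of replicates, without over 20% cell loss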
Target sequence (P16581 whole entry, looked up): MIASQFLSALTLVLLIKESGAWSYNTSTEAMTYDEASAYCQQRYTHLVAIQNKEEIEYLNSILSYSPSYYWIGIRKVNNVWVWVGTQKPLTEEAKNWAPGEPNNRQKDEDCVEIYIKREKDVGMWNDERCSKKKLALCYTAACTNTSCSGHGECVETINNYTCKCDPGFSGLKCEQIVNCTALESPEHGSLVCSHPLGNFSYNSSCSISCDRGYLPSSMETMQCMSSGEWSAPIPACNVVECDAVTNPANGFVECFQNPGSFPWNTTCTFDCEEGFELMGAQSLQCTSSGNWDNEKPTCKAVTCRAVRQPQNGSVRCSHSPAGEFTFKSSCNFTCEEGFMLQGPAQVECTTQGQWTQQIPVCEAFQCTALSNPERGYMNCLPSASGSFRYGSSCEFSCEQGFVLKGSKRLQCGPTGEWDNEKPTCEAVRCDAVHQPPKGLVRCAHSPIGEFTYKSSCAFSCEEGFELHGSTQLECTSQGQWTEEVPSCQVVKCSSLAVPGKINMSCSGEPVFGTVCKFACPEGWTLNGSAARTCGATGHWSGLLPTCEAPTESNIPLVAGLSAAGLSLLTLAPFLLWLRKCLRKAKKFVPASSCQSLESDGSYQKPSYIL
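Read-out: % PE-positive cells | Test system: HUVEC | Doses: One compound dose added by pin transfer | Buffer or medium: EGM-2 over gelatin coat | Signal: Immunofluorescence imaging | Benchmarks: TNF-alpha, DMSO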
A number is an active result; n = inactive; x = not tested or not shown.

SMILES	XiGFP reactiv	E-selectin induc
Cc1cccc(NC(=O)CCc2nc3sc4c(c3c(=O)[nH]2)CCCC4)c1	n	x
CCN1CCc2c(sc(NC(=O)c3ccc4ccccc4c3)c2C(N)=O)C1	38	n
COc1cc(C=c2c3ccccc3n3c2cc(-c2ccccc2)[n+]3C)cc(OC)c1OC	n	139
O=c1ccc2[n+]([O-])c3ccc(O)cc3oc-2c1	n	193
C[C@@H]1CN([C@H](C)CO)C(=O)c2cc(NC(=O)Nc3ccc(C(F)(F)F)cc3)ccc2O[C@@H]1CN(C)S(=O)(=O)c1ccccc1	n	n
C[C@H]1CN(C)C(=O)c2cc(N(C)C)ccc2O[C@@H]1CN(C)C	n	x
C[C@H](CO)N1C[C@H](C)[C@H](CN(C)S(=O)(=O)c2ccccc2)Oc2c(NC(=O)C3CC3)cccc2C1=O	n	n
COc1cccc(NC(=O)N(C)C[C@H]2OCc3cnnn3CCCC(=O)N([C@@H](C)CO)C[C@H]2C)c1	n	n
C[C@H](CO)N1C[C@H](C)[C@@H](CN(C)C(=O)Nc2ccc3c(c2)OCO3)Oc2ccc(NC(=O)c3ccncc3)cc2CC1=O	n	x
CC(=O)N(C)C[C@H]1Oc2ccc(NC(=O)NC(C)C)cc2CC(=O)N(C)C[C@@H]1C	n	x
COCCCNC(=O)CSc1nc2c(sc(=S)n2-c2cc(Cl)ccc2OC)c(=O)[nH]1	n	46
COc1ccc2c3c([nH]c2c1)[C@H](CO)N(C(=O)CN(C)C)CC31CN(Cc2ccccc2Cl)C1	n	n
C[C@@H]1CN([C@@H](C)CO)C(=O)c2cccc(NC(=O)c3ccncc3)c2O[C@H]1CN(C)C(=O)Nc1cccc2ccccc12	n	26
C[C@H](CO)N1C[C@H](C)[C@@H](CN(C)C(=O)Nc2ccccc2)Oc2c(NS(=O)(=O)c3cccs3)cccc2C1=O	n	n
CNC[C@H]1Oc2ccc(NC(=O)NC(C)C)cc2CC(=O)N(C)C[C@@H]1C	n	x
O=C(C[C@@H]1CC[C@H]2[C@@H](COC[C@@H](O)CN2Cc2ccc3c(c2)OCO3)O1)Nc1ccc(-c2ccccc2)cc1	n	n
C[C@H](CO)N1C[C@H](C)[C@@H](CN(C)S(=O)(=O)c2ccc(Cl)cc2)Oc2c(NC(=O)C3CCCCC3)cccc2C1=O	n	n
CCC(=O)Nc1ccc2c(c1)OC[C@H](C)N(Cc1cccnc1)C[C@H](C)[C@@H](OC)CN(C)C2=O	n	n
C[C@@H]1CN([C@H](C)CO)C(=O)c2c(c3ccccc3n2C)-c2ccccc2CO[C@H]1CN(C)C(=O)[C@H]1CCCN1C	n	n
CC(=O)Oc1ccc(-c2cc3ccc(OC(C)=O)cc3oc2=O)cc1	n	n
COC(=O)C[C@H]1CC[C@H]2[C@H](COc3ccc(NC(=O)c4ccc(F)cc4)cc3C(=O)N2C)O1	n	n
COc1ccc(C)cc1NC(=O)COC(=O)C1COc2ccccc2O1 (stereo not given)	n	x
CN(Cc1nc(CCc2ccccc2)no1)Cc1cccs1	40	n
C[C@H](CO)N1C[C@H](C)[C@H](CN(C)Cc2ccncc2)Oc2ncc(C#CC3CCCCC3)cc2C1=O	n	n
CCC(CO)[n+]1c(C)cc(/C=C2\Sc3ccccc3N2Cc2ccccc2)cc1C (stereo not given)	103	x
SMILES	XiGFP reactiv	E-selectin induc
COc1cc(C2c3[nH]c4ccccc4c3C[C@H]3C(=O)N(CCO)CC(=O)N23)cc(OC)c1OC (stereo not given in full)	n	n
C[C@H](CO)N1C[C@H](C)[C@@H](CN(C)Cc2ccc(-c3ccccc3)cc2)Oc2ccc(NS(=O)(=O)c3cn(C)cn3)cc2CC1=O	n	x
C[C@@H]1CN(C)C(=O)c2ccccc2O[C@H]1CN(C)C	n	x
CCCC(=O)N1CC2(CCN(C)CC2)c2c(n(C)c3cc(OC)ccc23)[C@@H]1CO	n	n
O=C(CN(C(=O)CNC(=O)c1cccs1)c1ccccc1F)NC1CCCCC1	n	n
C[C@@H]1CN([C@H](C)CO)C(=O)c2cccc(NS(=O)(=O)c3ccc(F)cc3)c2O[C@@H]1CN(C)S(=O)(=O)c1cccs1	n	36
CCc1cccc(NC(=O)CCc2nc3sc4c(c3c(=O)[nH]2)CCCC4)c1	n	84
CC(C)NC(=O)Nc1cccc2c1O[C@@H](CN(C)S(=O)(=O)c1cccs1)[C@H](C)CN([C@H](C)CO)C2=O	n	n
